Results taken from ChEMBL document CHEMBL3352743, “Chemically accessible hsp90 inhibitor that does not induce a heat shock response” (ACS Med Chem Lett, 2014).
Values after ≈ are worked out from the molar mass of the structure shown. One block for each compound: values may come before it. Active and inactive are the calls of the source. The calls are words filed in the database; no cut-off is given here. Peptide text beside a SMILES is read from it.

How the values were obtained:
[1] = target: Heat shock protein HSP 90-beta (Homo sapiens) (UniProt P08238); assay: Binding affinity to HSP90 in human HCT116 cells by coomassie blue staining and Western blotting based pull down assay; type: cell-based; settings: HCT-116
Outline: (§1)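 Biotin-tagged analogue (0.1 mg) incubated in HCT-116 or MiaPaCa-2 cell lysate, then recovered on NeutrAvidin beads. Bound proteins eluted in sample buffer, visualized by Coomassie stain or Western blot, and identified by nano-LC/MS/MS. Image representative of 3 independent assays.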

[2] = target: Heat shock protein HSP 90-beta (Homo sapiens) (UniProt P08238); assay: Binding affinity to HSP90 in human MIAPaCa2 cells by coomassie blue staining and Western blotting based pull down assay; type: cell-based; settings: MIA PaCa-2; outline: as §1
[3] = target: Heat shock protein HSP 90-beta (Oryctolagus cuniculus) (UniProt P30947); assay: Inhibition of HSP90 in rabbit reticulocyte lysates at 5 uM pre-incubated for 2 hrs by firefly luciferase protein re-folding assay
[4] = Cytotoxicity against human MIAPaCa2 cells after 72 hrs by CCK8 assay; type: functional, cell-based; settings: MIA PaCa-2, 72 h
[5] = Cytotoxicity against human HCT116 cells after 72 hrs by CCK8 assay; type: functional, cell-based; settings: HCT-116, 72 h
[6] = Solubility in 80% EtOH/20% water; type: physicochemical
[7] = Induction of heat shock response in human MIAPaCa2 cells assessed as HSP40 protein expression at IC50 level by western blotting method relative to untreated control; type: cell-based; settings: mia paca-2
[8] = Induction of heat shock response in human MIAPaCa2 cells assessed as HSP90 protein expression at IC50 level by western blotting method relative to untreated control; type: cell-based; settings: mia paca-2
Outline: (§2)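 MiaPaCa-2 cells, run alongside HCT-116, treated with compound at the line's level and also at 10-fold above it. Western blotting measured HSF1, hsp90, hsp70, hsp40 and hsp27 protein levels, quantified as fold change versus untreated control.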

[9] = Induction of heat shock response in human HCT116 cells assessed as HSP40 protein expression at IC50 level by western blotting method relative to untreated control; type: cell-based; settings: hct-116
[10] = target: Heat shock protein HSP 90-beta (Oryctolagus cuniculus) (UniProt P30947); settings: 100 nM
[11] = Induction of heat shock response in human HCT116 cells assessed as HSP90 protein expression at IC50 level by western blotting method relative to untreated control; type: cell-based; settings: hct-116
[12] = Induction of heat shock response in human HCT116 cells assessed as HSP70 protein expression at IC50 level by western blotting method relative to untreated control; type: cell-based; settings: hct-116
HCT-116 [13] = assay: Induction of apoptosis in human HCT116 cells at 1000 nM after 24 hrs by annexin V and 7-AAD staining based flow cytometry; type: functional
MIA PaCa-2 [14] = assay: Induction of apoptosis in human MIAPaCa2 cells assessed as caspase 3/7 activation at 1000 nM after 24 hrs by luminometry; type: functional
[15] = Induction of heat shock response in human HCT116 cells assessed as HSP27 protein expression at IC50 level by western blotting method relative to untreated control; type: cell-based; settings: hct-116
[16] = Induction of heat shock response in human MIAPaCa2 cells assessed as HSP27 protein expression at IC50 level by western blotting method relative to untreated control; type: cell-based; settings: mia paca-2; outline: as §2
[17] = Induction of heat shock response in human MIAPaCa2 cells assessed as HSP70 protein expression at IC50 level by western blotting method relative to untreated control; type: cell-based; settings: mia paca-2
[18] = Induction of heat shock response in human MIAPaCa2 cells assessed as HSF1 protein expression at IC50 level by western blotting method relative to untreated control; type: cell-based; settings: mia paca-2
[19] = Induction of heat shock response in human HCT116 cells assessed as HSF1 protein expression at IC50 level by western blotting method relative to untreated control; type: cell-based; settings: hct-116
HCT-116 [20] = assay: Induction of apoptosis in human HCT116 cells assessed as caspase 3/7 activation at 1000 nM after 24 hrs by luminometry; type: functional
[21] = Reduction in HSP40 protein expression in human MIAPaCa2 cells at 50 uM by western blotting method relative to untreated control; type: functional, cell-based; settings: MIA PaCa-2
[22] = Reduction in HSP70 protein expression in human MIAPaCa2 cells at IC50 level by western blotting method; type: functional, cell-based; settings: MIA PaCa-2
[23] = Reduction in HSP90 protein expression in human HCT116 cells at IC50 level by western blotting method; type: functional, cell-based; settings: HCT-116
[24] = Reduction in HSF1 protein expression in human HCT116 cells at 50 uM by western blotting method relative to untreated control; type: functional, cell-based; settings: HCT-116
[25] = Reduction in HSP70 protein expression in human MIAPaCa2 cells at 50 uM by western blotting method relative to untreated control; type: functional, cell-based; settings: MIA PaCa-2
[26] = Reduction in HSF1 protein expression in human HCT116 cells at IC50 level by western blotting method; type: functional, cell-based; settings: HCT-116
[27] = Reduction in HSP90 protein expression in human HCT116 cells at 50 uM by western blotting method relative to untreated control; type: functional, cell-based; settings: HCT-116
[28] = Reduction in HSP40 protein expression in human HCT116 cells at 50 uM by western blotting method relative to untreated control; type: functional, cell-based; settings: HCT-116
[29] = Reduction in HSF1 protein expression in human MIAPaCa2 cells at 50 uM by western blotting method relative to untreated control; type: functional, cell-based; settings: MIA PaCa-2
MIA PaCa-2 [30] = assay: Induction of apoptosis in human MIAPaCa2 cells assessed as caspase 3/7 activation at 50 uM after 24 hrs by luminometry; type: functional
[31] = Reduction in HSP27 protein expression in human MIAPaCa2 cells at 50 uM by western blotting method relative to untreated control; type: functional, cell-based; settings: MIA PaCa-2
HCT-116 [32] = assay: Induction of cell cycle arrest in human HCT116 cells assessed as accumulation at G0/G1 phase at 5 uM after 24 hrs by propidium iodide staining based cytometry; type: functional
[33] = Reduction in HSP90 protein expression in human MIAPaCa2 cells at IC50 level by western blotting method; type: functional, cell-based; settings: MIA PaCa-2
[34] = Reduction in HSP40 protein expression in human MIAPaCa2 cells at IC50 level by western blotting method; type: functional, cell-based; settings: MIA PaCa-2
[35] = Reduction in HSP40 protein expression in human HCT116 cells at IC50 level by western blotting method; type: functional, cell-based; settings: HCT-116
MIA PaCa-2 [36] = assay: Induction of cell cycle arrest in human MIAPaCa2 cells assessed as accumulation at G0/G1 phase at 5 uM after 24 hrs by propidium iodide staining based cytometry; type: functional
HCT-116 [37] = assay: Induction of apoptosis in human HCT116 cells assessed as caspase 3/7 activation at 50 uM after 24 hrs by luminometry; type: functional
[38] = Reduction in HSF1 protein expression in human MIAPaCa2 cells at IC50 level by western blotting method; type: functional, cell-based; settings: MIA PaCa-2
[39] = Reduction in HSP70 protein expression in human HCT116 cells at IC50 level by western blotting method; type: functional, cell-based; settings: HCT-116
[40] = Reduction in HSP90 protein expression in human MIAPaCa2 cells at 50 uM by western blotting method relative to untreated control; type: functional, cell-based; settings: MIA PaCa-2
HCT-116 [41] = assay: Induction of apoptosis in human HCT116 cells at 50 uM after 24 hrs by annexin V and 7-AAD staining based flow cytometry; type: functional
[42] = Reduction in HSP27 protein expression in human HCT116 cells at IC50 level by western blotting method; type: functional, cell-based; settings: HCT-116
[43] = Reduction in HSP27 protein expression in human HCT116 cells at 50 uM by western blotting method relative to untreated control; type: functional, cell-based; settings: HCT-116
[44] = target: Heat shock protein HSP 90-beta (Oryctolagus cuniculus) (UniProt P30947); assay: Inhibition of HSP90 in rabbit reticulocyte lysates at 5 uM […] by firefly luciferase protein re-folding assay; settings: in the assay text read “2 hrs” for “5 hrs”
Outline: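 Denatured firefly luciferase incubated for 2 h in rabbit reticulocyte lysate pretreated with compound. Refolding read as luciferase activity relative to control. Mean ± SEM, n = 3.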

[45] = Reduction in HSP70 protein expression in human HCT116 cells at 50 uM by western blotting method relative to untreated control; type: functional, cell-based; settings: HCT-116
[46] = Reduction in HSP27 protein expression in human MIAPaCa2 cells at IC50 level by western blotting method; type: functional, cell-based; settings: MIA PaCa-2
[47] = 80% EtOH/20% water, read-out: solubility

Sequence of Heat shock protein HSP 90-beta (Oryctolagus cuniculus) (P30947 whole entry): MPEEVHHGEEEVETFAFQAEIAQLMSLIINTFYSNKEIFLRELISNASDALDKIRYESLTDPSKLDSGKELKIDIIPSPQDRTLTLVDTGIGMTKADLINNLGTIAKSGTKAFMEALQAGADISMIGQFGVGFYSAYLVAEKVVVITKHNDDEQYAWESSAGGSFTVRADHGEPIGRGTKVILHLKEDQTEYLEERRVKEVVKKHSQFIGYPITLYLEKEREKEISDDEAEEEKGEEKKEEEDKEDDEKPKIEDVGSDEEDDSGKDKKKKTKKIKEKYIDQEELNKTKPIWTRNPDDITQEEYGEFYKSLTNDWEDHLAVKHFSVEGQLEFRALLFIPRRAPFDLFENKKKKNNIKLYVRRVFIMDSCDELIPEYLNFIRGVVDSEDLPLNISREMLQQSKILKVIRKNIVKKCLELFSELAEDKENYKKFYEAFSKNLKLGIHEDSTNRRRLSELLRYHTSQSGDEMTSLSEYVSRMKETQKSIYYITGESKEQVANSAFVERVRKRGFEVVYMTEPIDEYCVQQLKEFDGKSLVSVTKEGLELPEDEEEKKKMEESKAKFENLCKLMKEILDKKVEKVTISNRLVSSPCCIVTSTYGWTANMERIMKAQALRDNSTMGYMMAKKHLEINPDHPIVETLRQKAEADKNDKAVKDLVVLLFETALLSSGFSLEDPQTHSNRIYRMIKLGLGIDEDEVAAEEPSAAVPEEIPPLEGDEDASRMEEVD
Sequence of Heat shock protein HSP 90-beta (Homo sapiens) (P08238 whole entry): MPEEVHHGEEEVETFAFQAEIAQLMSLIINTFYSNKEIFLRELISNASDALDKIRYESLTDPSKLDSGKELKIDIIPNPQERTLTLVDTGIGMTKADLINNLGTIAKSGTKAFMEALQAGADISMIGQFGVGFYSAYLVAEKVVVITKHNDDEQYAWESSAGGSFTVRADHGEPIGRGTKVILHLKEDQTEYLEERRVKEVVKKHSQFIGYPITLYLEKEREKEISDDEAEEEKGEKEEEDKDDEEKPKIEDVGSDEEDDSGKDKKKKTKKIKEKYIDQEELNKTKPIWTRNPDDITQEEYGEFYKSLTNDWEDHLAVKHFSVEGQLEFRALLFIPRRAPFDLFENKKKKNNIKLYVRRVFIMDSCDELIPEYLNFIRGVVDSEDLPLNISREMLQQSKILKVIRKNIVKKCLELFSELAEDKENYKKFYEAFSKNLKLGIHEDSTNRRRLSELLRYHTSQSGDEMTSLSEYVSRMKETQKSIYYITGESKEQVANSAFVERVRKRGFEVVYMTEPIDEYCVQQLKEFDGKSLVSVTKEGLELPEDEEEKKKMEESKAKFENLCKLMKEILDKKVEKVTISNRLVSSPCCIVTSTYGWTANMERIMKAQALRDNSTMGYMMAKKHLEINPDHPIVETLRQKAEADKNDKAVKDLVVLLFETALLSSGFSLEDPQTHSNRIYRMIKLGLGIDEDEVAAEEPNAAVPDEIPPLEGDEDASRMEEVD

Compound: CC(C)C[C@H]1NC(=O)[C@@H](Cc2cscn2)NC(=O)[C@@H](C(c2ccccc2)c2ccccc2)NC(=O)[C@H](CCCCNC(=O)CCOCCOCCOCCOCCNC(=O)CCCC[C@@H]2SC[C@@H]3NC(=O)N[C@@H]32)NC(=O)[C@H](C(C)C)N(C)C1=O
Activity [1]: Active
Activity [2]: Active

Compound: C=CCNC1=C2C[C@@H](C)C[C@H](OC)[C@H](O)[C@@H](C)/C=C(\C)[C@H](OC(N)=O)[C@@H](OC)/C=C\C=C(/C)C(=O)NC(=CC1=O)C2=O [TANESPIMYCIN]
fold change (FC) [7]: 2
fold change (FC) [8]: 2
fold change (FC) [9]: 2
inhibition [10]: 17%
fold change (FC) [11]: 2
fold change (FC) [12]: 2
Activity (HCT-116 [13]): 25%
fold change (FC) (MIA PaCa-2 [14]): 2
fold change (FC) [15]: 2
fold change (FC) [16]: 2
fold change (FC) [17]: 2
fold change (FC) [18]: 2
fold change (FC) [19]: 2
fold change (FC) (HCT-116 [20]): 2

Second part, led by results:

inhibition [3]: 25%
solubility [6, 47]: 5200 µg/mL (≈ 7.03 mM)
Compound: CC(C)C[C@@H]1NC(=O)[C@H](C(C)C)N(C)C(=O)[C@@H](CC(C)C)NC(=O)[C@@H](Cc2ccccc2)NC(=O)[C@@H]([C@H](OCc2ccccc2)c2ccccc2)NC1=O (HELM PEPTIDE1{L.[O=C([C@H](N[*:1])[C@H](OCc1ccccc1)c1ccccc1)[*:2]].[dF].[dL].[meV]}$PEPTIDE1,PEPTIDE1,1:R1-5:R2$$$V2.0)
IC50 [4]: 7.8 µM
IC50 [5]: 7.4 µM

solubility [6, 47]: 1900 µg/mL (≈ 2.54 mM)
Compound: CC(C)C[C@@H]1NC(=O)[C@H](C(C)C)N(C)C(=O)[C@@H](CC(C)C)NC(=O)[C@@H](Cc2c[nH]c3ccccc23)NC(=O)[C@@H](C(c2ccccc2)c2ccccc2)NC1=O
IC50 [4]: 4.5 µM
IC50 [5]: 3.9 µM

solubility ([6]; buffer): 9500 µg/mL (≈ 13.3 mM)
inhibition [44]: 42%
Compound: CC(C)C[C@@H]1NC(=O)[C@H](C(C)C)N(C)C(=O)[C@@H](CC(C)C)NC(=O)[C@@H](Cc2cscn2)NC(=O)[C@@H](C(c2ccccc2)c2ccccc2)NC1=O (HELM PEPTIDE1{L.[O=C([C@H](N[*:1])C(c1ccccc1)c1ccccc1)[*:2]].[O=C([C@@H](Cc1cscn1)N[*:1])[*:2]].[dL].[meV]}$PEPTIDE1,PEPTIDE1,1:R1-5:R2$$$V2.0)
fold change (FC) [21]: 2
inhibition [22]: Active
inhibition [23]: Active
fold change (FC) [24]: 2
fold change (FC) [25]: 2
IC50 [4]: 5.5 µM
inhibition [26]: Active
fold change (FC) [27]: 2
IC50 [5]: 5 µM
fold change (FC) [28]: 2
fold change (FC) [29]: 2
fold change (FC) (MIA PaCa-2 [30]): 4
fold change (FC) [31]: 2
Activity (HCT-116 [32]): Active
inhibition [33]: Active
inhibition [34]: Active
inhibition [35]: Active
Activity (MIA PaCa-2 [36]): Active
fold change (FC) (HCT-116 [37]): 4
inhibition [38]: Active
inhibition [39]: Active
fold change (FC) [40]: 2
Activity (HCT-116 [41]): 75%
inhibition [42]: Active
fold change (FC) [43]: 2
fold change (FC) [45]: 2
inhibition [46]: Active
